Test results: ChEMBL document CHEMBL1140227, “Histone deacetylase inhibitors through click chemistry” (J Med Chem, 2008)

How the values were obtained:
Type in all cases: functional
HCT-116 = assay: Growth inhibition of human HCT116 cells at 10 uM relative to control; details: values are per cent of control
Procedure, shortened: (§1)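 Single-dose preliminary screen in the NCI human cancer cell line panel, run by the NIH. Percent inhibition of cell line growth was calculated by comparison with untreated samples.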

HCT-15 = assay: Growth inhibition of human HCT15 cells at 10 uM relative to control; details: values are per cent of control; procedure, shortened: as §1
HT-29 = assay: Growth inhibition of human HT-29 cells at 10 uM relative to control; details: values are per cent of control; procedure, shortened: as §1
KM12 = assay: Growth inhibition of human KM12 cells at 10 uM relative to control; details: values are per cent of control; procedure, shortened: as §1
SW-620 = assay: Growth inhibition of human SW620 cells at 10 uM relative to control; details: values are per cent of control
Procedure, shortened: (§2)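 Single-dose NCI human tumour cell line screen, run by the NIH. Percent inhibition of cell line growth was calculated by comparison with untreated samples.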

BT-549 = assay: Growth inhibition of human BT549 cells at 10 uM relative to control; details: values are per cent of control; procedure, shortened: as §1
[1] = Growth inhibition of human Hs 578T cells at 10 uM relative to control; details: values are per cent of control; procedure, shortened: as §1
MCF7 = assay: Growth inhibition of human MCF7 cells at 10 uM relative to control; details: values are per cent of control; procedure, shortened: as §1
MDA-MB-231 = assay: Growth inhibition of human MDA-MB-231 cells at 10 uM relative to control; details: values are per cent of control; procedure, shortened: as §1
MDA-MB-435 = assay: Growth inhibition of human MDA-MB-435 cells at 10 uM relative to control; details: values are per cent of control; procedure, shortened: as §1
MDA-MB-468 = assay: Growth inhibition of human MDA-MB-468 cells at 10 uM relative to control; details: values are per cent of control; procedure, shortened: as §1
NCI/ADR-RES = assay: Growth inhibition of human NCI/ADR-RES cells at 10 uM relative to control; details: values are per cent of control; procedure, shortened: as §1
T47D = assay: Growth inhibition of human T47D cells at 10 uM relative to control; details: values are per cent of control; procedure, shortened: as §2
IGROV-1 = assay: Growth inhibition of human IGROV1 cells at 10 uM relative to control; details: values are per cent of control; procedure, shortened: as §1
OVCAR-3 = assay: Growth inhibition of human OVCAR-3 cells at 10 uM relative to control; details: values are per cent of control; procedure, shortened: as §1
OVCAR-4 = assay: Growth inhibition of human OVCAR4 cells at 10 uM relative to control; details: values are per cent of control; procedure, shortened: as §1
OVCAR-5 = assay: Growth inhibition of human OVCAR5 cells at 10 uM relative to control; details: values are per cent of control; procedure, shortened: as §1
OVCAR-8 = assay: Growth inhibition of human OVCAR8 cells at 10 uM relative to control; details: values are per cent of control; procedure, shortened: as §1
SK-OV-3 = assay: Growth inhibition of human SKOV3 cells at 10 uM relative to control; details: values are per cent of control; procedure, shortened: as §1
CCRF-CEM = assay: Growth inhibition of human CCRF-CEM cells at 10 uM relative to control; details: values are per cent of control; procedure, shortened: as §1
HL-60(TB) = assay: Growth inhibition of human HL-60(TB) cells at 10 uM relative to control; details: read-out: INH
Procedure, shortened: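 Single-dose cell line screen run by the NCI (NIH) in its human cancer cell line panel, which includes the leukemia line HL-60(TB). Percent growth inhibition was calculated by comparison with untreated samples.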

K562 = assay: Growth inhibition of human K562 cells at 10 uM relative to control; details: values are per cent of control; procedure, shortened: as §1
MOLT-4 = assay: Growth inhibition of human MOLT4 cells at 10 uM relative to control; details: values are per cent of control; procedure, shortened: as §1
[2] = Growth inhibition of human RPMI8266 cells at 10 uM relative to control; details: values are per cent of control; procedure, shortened: as §1
786-0 = assay: Growth inhibition of human 786-0 cells at 10 uM relative to control; details: values are per cent of control; procedure, shortened: as §1
A498 = assay: Growth inhibition of human A498 cells at 10 uM relative to control; details: values are per cent of control; procedure, shortened: as §1
ACHN = assay: Growth inhibition of human ACHN cells at 10 uM relative to control; details: values are per cent of control; procedure, shortened: as §1

O=C(Cn1cc(C(=O)NO)nn1)c1ccccc1
growth, % of control at 10 µM (HCT-116): 97.3% | growth, % of control at 10 µM (HCT-15): 108% | growth, % of control at 10 µM (HT-29): 115% | growth, % of control at 10 µM (KM12): 108% | growth, % of control at 10 µM (SW-620): 94.8% | growth, % of control at 10 µM (BT-549): 108% | growth, % of control at 10 µM [1]: 90% | growth, % of control at 10 µM (MCF7): 112% | growth, % of control at 10 µM (MDA-MB-231): 101% | growth, % of control at 10 µM (MDA-MB-435): 106% | growth, % of control at 10 µM (MDA-MB-468): 110% | growth, % of control at 10 µM (NCI/ADR-RES): 91.3% | growth, % of control at 10 µM (T47D): 102% | growth, % of control at 10 µM (IGROV-1): 100% | growth, % of control at 10 µM (OVCAR-3): 146% | growth, % of control at 10 µM (OVCAR-4): 112% | growth, % of control at 10 µM (OVCAR-5): 84.1% | growth, % of control at 10 µM (OVCAR-8): 96.2% | growth, % of control at 10 µM (SK-OV-3): 109% | growth, % of control at 10 µM (CCRF-CEM): 92.1% | growth, % of control at 10 µM (HL-60(TB)): 136% | growth, % of control at 10 µM (K562): 85.1% | growth, % of control at 10 µM (MOLT-4): 110% | growth, % of control at 10 µM [2]: 79.8% | growth, % of control at 10 µM (786-0): 105% | growth, % of control at 10 µM (A498): 67.6% | growth, % of control at 10 µM (ACHN): 99.2%
